Test results as given in publication PMC5004525 (Pharmacognosy Research, 2016).
“Also recorded” adds a separate entry of the source.

Legend:
Format in all cases: biochemical
[1] = target: human glutathione transferase Pi-1 (hGSTP1) (Homo sapiens, UniProt P09211); assay: Inhibition of human GST Pi-1
Method in brief: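 Purified recombinant human GSTP1 (0.003 mg/mL) in 0.1 M potassium phosphate, pH 6.5, with 0.001 M GSH and CDNB as substrate. Test compounds were tested at 0.01–500 µM and extracts at 0.01–1000 µg/mL. CDNB–GSH conjugation was read at 340 nm over 20 min. The blank replaced enzyme with buffer. Activity is expressed as percent of no-inhibitor control, 5 replicates.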

human recombinant UGT1A1 = target: T1, human recombinant UGT1A1 (Homo sapiens, UniProt P22309); assay: UGT-Glo luminescent inhibition assay, human recombinant UGT1A1
T1 sequence (P22309 26-533): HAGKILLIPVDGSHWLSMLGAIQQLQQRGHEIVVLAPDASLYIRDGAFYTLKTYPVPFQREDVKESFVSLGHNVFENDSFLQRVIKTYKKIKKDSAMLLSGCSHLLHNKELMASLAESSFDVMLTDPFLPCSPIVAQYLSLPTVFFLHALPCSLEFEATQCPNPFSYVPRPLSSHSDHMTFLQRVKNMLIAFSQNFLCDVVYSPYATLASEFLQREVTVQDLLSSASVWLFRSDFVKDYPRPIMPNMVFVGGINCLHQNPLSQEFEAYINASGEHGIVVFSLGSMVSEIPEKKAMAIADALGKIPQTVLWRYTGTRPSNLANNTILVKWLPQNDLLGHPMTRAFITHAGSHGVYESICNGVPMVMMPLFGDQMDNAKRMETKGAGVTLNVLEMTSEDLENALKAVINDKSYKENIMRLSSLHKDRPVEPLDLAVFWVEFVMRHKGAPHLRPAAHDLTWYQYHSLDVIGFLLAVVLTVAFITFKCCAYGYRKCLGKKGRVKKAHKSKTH
Method in brief: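 UGT-Glo luminescent assay at 37°C with 0.1 mg/mL UGT supersomes, 20 µM multienzyme substrate and 4 mM UDPGA. Incubation was 90 min for UGT1A1 and 60 min for UGT2B7. Reactions were stopped with luciferin detection reagent plus D-cysteine for 20 min at room temperature, then luminescence read. Control microsomes lacking UGT served as negative control. Extracts were tested at 0.1–1000 µg/mL and constituents at 0.02–200 µM. IC50 was fitted by nonlinear regression; three determinations from two experiments.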

[2] = tested on: rat liver UDP-glucuronosyltransferase enzyme (rat liver microsomes); assay: Inhibition of rat liver UGT in rat liver microsomes; conditions: up to the highest concentration investigated
human recombinant UGT2B7 = target: T2, human recombinant UGT2B7 (Homo sapiens, UniProt P16662); assay: UGT-Glo luminescent inhibition assay, human recombinant UGT2B7; conditions: human recombinant enzyme
T2 sequence (P16662 24-529): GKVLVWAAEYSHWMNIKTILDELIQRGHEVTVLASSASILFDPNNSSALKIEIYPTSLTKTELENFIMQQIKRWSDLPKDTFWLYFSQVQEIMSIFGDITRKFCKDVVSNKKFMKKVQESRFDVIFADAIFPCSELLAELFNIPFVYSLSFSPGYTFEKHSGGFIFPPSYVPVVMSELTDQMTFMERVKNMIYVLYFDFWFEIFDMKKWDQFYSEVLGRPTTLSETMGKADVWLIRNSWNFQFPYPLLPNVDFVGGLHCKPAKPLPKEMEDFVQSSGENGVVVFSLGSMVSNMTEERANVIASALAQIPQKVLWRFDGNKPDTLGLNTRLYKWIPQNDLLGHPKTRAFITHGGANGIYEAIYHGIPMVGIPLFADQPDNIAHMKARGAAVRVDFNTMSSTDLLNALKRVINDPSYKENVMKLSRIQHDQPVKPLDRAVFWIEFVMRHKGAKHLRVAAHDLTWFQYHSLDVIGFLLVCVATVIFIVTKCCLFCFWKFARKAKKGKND

[3] = tested on: rat liver glutathione transferase enzyme; assay: Inhibition of rat liver GST
Method in brief: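 Rat liver cytosol was the 100,000 ×g 60 min supernatant, taken after a 12,500 ×g spin of homogenate in 67 mM phosphate, pH 7.4, with 1.15% KCl. Assay used 0.125 mg/mL cytosol, 0.1 M potassium phosphate pH 6.5, 0.001 M GSH and CDNB, read at 340 nm for 5 min. Blanks used cytosol heat-denatured at 60°C for 20 min.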

Sequence of human glutathione transferase Pi-1 (hGSTP1) (P09211 2-210 limits assumed): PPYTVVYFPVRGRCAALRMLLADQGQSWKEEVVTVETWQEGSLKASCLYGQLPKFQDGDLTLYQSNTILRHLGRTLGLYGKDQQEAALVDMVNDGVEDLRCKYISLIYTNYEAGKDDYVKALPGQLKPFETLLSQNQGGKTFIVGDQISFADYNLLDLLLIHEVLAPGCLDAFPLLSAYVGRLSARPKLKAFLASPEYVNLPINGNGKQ

inhibition of hGSTP1 (in words) [1] | percentage of inhibition of hGSTP1 activity ([1]; at the highest concentration determined (compounds 500 µM)) [%] | inhibition of UGT1A1 (in words) (human recombinant UGT1A1; human recombinant enzyme) | inhibition of rat liver UGT enzyme activity (in words) [2] | inhibition of rat liver GST (in words) [3] | inhibition at 500 µM ([1]; read-out: percentage of inhibition of hGSTP1 activity) [%] | inhibitory effect on UGT1A1 compared to UGT2B7 (human recombinant UGT1A1; ratio of IC50 values UGT2B7/UGT1A1) [times] | IC50, rat liver GST ([3]; CDNB substrate, mean ± SEM, n = 5) [µg/mL] | Compound | inhibition of UGT2B7 (in words) (human recombinant UGT2B7)
did not show inhibition | < 50 | weaker inhibition | did not show any inhibition | very low inhibition or no inhibition |  |  |  | CC(C)=CCCC(C)c1ccc(C)cc1 (centres unmarked) [Curcumene, curcumene] | did not show any inhibition; also recorded: weaker inhibition
did not show inhibition |  |  |  | very low inhibition or no inhibition | < 50 | 3 |  | CC(C)=CCC[C@@H](C)c1ccc(C)c(O)c1 [Xanthorrhizol, xanthorrhizol] | 
 |  |  |  |  |  |  | 4.83 ± 2.29 | Tannic acid [reference compound] | 
